Legend:
[1] = tested on: chloride channel (γ-aminobutyric acid–gated); assay: CEREP off-target radioligand binding panel; conditions: 10 µM
Procedure, shortened: (§1)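 CEREP secondary-pharmacology panel of 55 receptors, transporters and ion channels. Test compound at 10 µM was assessed for inhibition of binding of a radiolabelled reference ligand specific to each target. Result is percent inhibition of ligand binding.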

[2] = target: CYP450 2D6 (Homo sapiens, UniProt P10635); assay: CYP450 inhibition, recombinant isoform; type: in vitro ADME
Procedure, shortened: (§2)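 Recombinant human CYP450 isoforms were incubated with isoform-specific probe substrates; for CYP3A4 these were midazolam and testosterone. Inhibition was quantified by LC-MS/MS analysis of probe-substrate turnover.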

[3] = Kinetic aqueous solubility, PBS pH 7.4; type: physicochemical; conditions: PBS buffer, pH 7.4, aqueous buffer, kinetic from dmso stock
Procedure, shortened: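 Kinetic solubility in PBS at pH 7.4, read by UV/Vis absorbance and reported in micromolar.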

[4] = target: NK3 (Homo sapiens, UniProt P29371); assay: CEREP off-target radioligand binding panel; conditions: read-out: inhibition of ligand binding
Procedure, shortened: as §1

[5] = Metabolite profile in hepatocytes; type: in vitro ADME; conditions: metabolite profiling in five species (mouse, rat, dog, NHP, human)
Procedure, shortened: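 Test compound at 1 µM was incubated at 37°C for 4 h with cryopreserved hepatocytes from mouse, rat, dog, monkey or human. Metabolite masses and relative abundance came from HPLC/MS/MS peak areas. Structures were characterised by LC/MS/MS on a Q-Trap instrument.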

[6] = GLP cardiopulmonary safety pharmacology study in NHPs; type: in vivo, NHP; conditions: NHPs, 10, 30 and 60 mg/kg
[7] = target: dopamine D1 (Homo sapiens, UniProt P21728); assay: CEREP off-target radioligand binding panel; conditions: read-out: inhibition of ligand binding
Procedure, shortened: as §1

[8] = tested on: Aβ38, Aβ40, Aβ42 in plasma; assay: Acute single-dose escalation and time course efficacy in NHPs; type: in vivo, cynomolgus macaque
Procedure, shortened: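 Cynomolgus macaques, two male and two female. Escalation phase: single nasogastric doses of 0, 10, 30, 100 and 200 mg/kg, with blood taken 4 h post-dose. Repeat phase: 200 mg/kg for 2 d, then 100 mg/kg for 5 d, with blood on days 1 and 7 at predose and 1, 2, 4, 8 and 24 h. K3EDTA plasma was stored at ≤ −60°C. Aβ38/40/42 were measured by MSD multiplex assay.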

[9] = Liver microsomal stability, human; type: in vitro ADME; conditions: liver microsomes
Procedure, shortened: (§3)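 Test compound at 1 µM was incubated for 30 min with liver microsomes at 1 mg/ml (human, rat or mouse). Result is percent of parent compound remaining.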

[10] = tested on: Aβ42, Aβ40, Aβ38 in plasma and brain extracts; assay: Chronic 3-mo efficacy in PSAPP transgenic mice; type: in vivo, mouse; conditions: 25 mg/kg/d po
Procedure, shortened: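 Female PSAPP (APPswe/PSEN1dE9) mice and wild-type C57BL/6J controls, 9–10 per group, housed at 22°C on a 12:12 h light cycle. Treatment began at 90 or 180 d of age: vehicle (80% PEG 400, 20% water, 0.1% Tween 20) or test compound 25 mg/kg/d by oral gavage for 3 mo. Brain Aβ peptides were then measured.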

[11] = Single-dose i.v./po PK in cynomolgus macaques; type: in vivo, cynomolgus macaque; conditions: for clearance: male, cynomolgus monkey, plasma, iv, 1 mg/kg
Procedure, shortened: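 Cynomolgus monkeys received a single i.v. dose of 1 mg/kg. Whole blood was collected at set time points and processed to plasma. Drug levels were measured with a bioanalytical method validated for NHP plasma. Clearance was derived from the plasma concentration–time data.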

[12] = target: hERG channel (Homo sapiens, UniProt Q12809); assay: Patch-Xpress patch-clamp hERG assay in HEK-293 cells; type: cell-based
[13] = 7-d dose range-finding toxicity and toxicokinetic study in rats; type: in vivo, rat
[14] = MDR1-MDCK permeability; type: in vitro ADME; conditions: dog
Procedure, shortened: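 Transport across MDR1-MDCK cell monolayers. Apparent permeability was measured in the apical-to-basolateral direction (× 10−6 cm/s). Efflux ratio was calculated as Papp B-A / Papp A-B.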

[15] = tested on: S. typhimurium strains TA1535, TA1537, TA98, TA100 and E. coli strain WP2 (uvrA); assay: GLP Salmonella–Escherichia coli/microsome plate incorporation; type: cell-based, Salmonella typhimurium; conditions: two S. typhimurium strains (T98 and T100), only with Aroclor-induced rat liver S9
Procedure, shortened: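 GLP plate-incorporation mutagenicity test using S. typhimurium TA1535, TA1537, TA98 and TA100 and E. coli WP2 (uvrA). Each strain was run with and without a metabolic activation mix of Aroclor 1254–induced rat liver microsomes (S9). Read-out is revertant bacterial growth.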

[16] = Human PK and 50% effective dose projection
[17] = Liver microsomal stability, mouse; type: in vitro ADME; conditions: liver microsomes
Procedure, shortened: as §3

[18] = Liver microsomal stability, rat; type: in vitro ADME; conditions: liver microsomes
Procedure, shortened: as §3

[19] = target: μ opioid receptors (Homo sapiens, UniProt P35372); assay: CEREP off-target radioligand binding panel; conditions: read-out: inhibition of ligand binding
Procedure, shortened: as §1

[20] = Plasma protein binding, equilibrium dialysis; type: in vitro ADME; conditions: human
Procedure, shortened: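 Equilibrium dialysis of test compound in human, rat or mouse plasma against buffer across a semipermeable membrane. Compound concentrations in both compartments were measured by LC/MS, and percent bound was derived from them.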

[21] = target: CYP450 2C19 (Homo sapiens, UniProt P33261); assay: CYP450 inhibition, recombinant isoform; type: in vitro ADME
Procedure, shortened: as §2

[22] = tested on: Aβ42, Aβ40, Aβ38 in plasma, brain and CSF; assay: 9-d repeat-dose pharmacodynamics in male Sprague-Dawley rats; type: in vivo, rat; conditions: 5 mg/kg po daily 9 d, 4 h post dose
Procedure, shortened: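 Male Sprague-Dawley rats, n = 14 per dose level, received vehicle (80% PEG 400, 20% water, 0.1% Tween 20) or test compound at 5, 25 or 50 mg/kg orally once daily for 9 d. Sampling was 4 h after the day-9 dose: plasma, brain extracts, and CSF from the cisterna magnum. Aβ38/40/42 were measured by MSD multiplex assay. Results are mean ± SEM, analysed by ANOVA.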

[23] = PSAPP mice treated from 3 mo of age (prophylactic)
[24] = PSAPP mice treated from 6 mo of age (disease-modifying)

hERG channel, sequence (Q12809 whole entry): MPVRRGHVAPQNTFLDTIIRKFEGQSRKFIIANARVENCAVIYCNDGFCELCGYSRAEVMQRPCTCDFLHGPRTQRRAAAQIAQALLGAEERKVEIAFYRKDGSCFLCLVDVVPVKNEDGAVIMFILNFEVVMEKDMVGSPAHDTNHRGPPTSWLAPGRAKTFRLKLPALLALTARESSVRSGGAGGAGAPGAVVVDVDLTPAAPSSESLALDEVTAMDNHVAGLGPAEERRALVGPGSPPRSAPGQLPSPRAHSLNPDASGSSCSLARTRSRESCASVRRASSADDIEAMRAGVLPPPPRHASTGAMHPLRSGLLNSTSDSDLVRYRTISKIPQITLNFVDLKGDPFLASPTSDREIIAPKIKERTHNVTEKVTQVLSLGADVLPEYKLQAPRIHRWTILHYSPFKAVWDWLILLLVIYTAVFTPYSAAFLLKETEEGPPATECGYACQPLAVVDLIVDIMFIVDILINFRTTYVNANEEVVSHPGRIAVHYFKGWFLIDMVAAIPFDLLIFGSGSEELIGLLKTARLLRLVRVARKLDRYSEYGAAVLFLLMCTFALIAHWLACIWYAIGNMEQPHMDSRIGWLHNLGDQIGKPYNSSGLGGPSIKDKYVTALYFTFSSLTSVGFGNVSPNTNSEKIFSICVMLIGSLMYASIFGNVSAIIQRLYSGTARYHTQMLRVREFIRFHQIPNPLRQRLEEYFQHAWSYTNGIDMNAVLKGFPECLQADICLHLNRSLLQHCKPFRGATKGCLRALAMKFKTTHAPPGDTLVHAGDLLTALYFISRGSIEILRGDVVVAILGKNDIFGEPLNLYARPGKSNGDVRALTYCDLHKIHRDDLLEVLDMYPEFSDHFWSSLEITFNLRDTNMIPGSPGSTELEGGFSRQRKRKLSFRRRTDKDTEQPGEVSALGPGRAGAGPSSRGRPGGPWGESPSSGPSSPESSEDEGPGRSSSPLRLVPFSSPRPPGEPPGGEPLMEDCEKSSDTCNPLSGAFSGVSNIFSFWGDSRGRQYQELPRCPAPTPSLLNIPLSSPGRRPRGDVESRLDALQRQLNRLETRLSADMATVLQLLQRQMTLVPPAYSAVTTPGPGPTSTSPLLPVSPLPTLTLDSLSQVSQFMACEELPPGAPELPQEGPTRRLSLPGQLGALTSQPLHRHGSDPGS
CYP450 2D6, sequence (P10635 whole entry, canonical isoform): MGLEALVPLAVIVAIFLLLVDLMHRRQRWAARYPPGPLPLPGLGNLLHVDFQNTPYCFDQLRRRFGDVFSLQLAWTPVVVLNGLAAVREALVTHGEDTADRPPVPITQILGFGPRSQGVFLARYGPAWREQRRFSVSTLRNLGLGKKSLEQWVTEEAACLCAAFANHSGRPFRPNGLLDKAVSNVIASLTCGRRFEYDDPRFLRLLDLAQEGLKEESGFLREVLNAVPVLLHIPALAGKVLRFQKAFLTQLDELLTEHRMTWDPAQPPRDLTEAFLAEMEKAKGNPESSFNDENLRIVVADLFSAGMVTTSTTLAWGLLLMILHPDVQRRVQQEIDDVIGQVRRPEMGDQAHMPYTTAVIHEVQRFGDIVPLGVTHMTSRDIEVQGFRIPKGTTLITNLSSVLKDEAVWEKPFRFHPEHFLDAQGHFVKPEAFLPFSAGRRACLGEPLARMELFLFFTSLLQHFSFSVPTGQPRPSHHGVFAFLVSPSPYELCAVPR
NK3, sequence (P29371 whole entry): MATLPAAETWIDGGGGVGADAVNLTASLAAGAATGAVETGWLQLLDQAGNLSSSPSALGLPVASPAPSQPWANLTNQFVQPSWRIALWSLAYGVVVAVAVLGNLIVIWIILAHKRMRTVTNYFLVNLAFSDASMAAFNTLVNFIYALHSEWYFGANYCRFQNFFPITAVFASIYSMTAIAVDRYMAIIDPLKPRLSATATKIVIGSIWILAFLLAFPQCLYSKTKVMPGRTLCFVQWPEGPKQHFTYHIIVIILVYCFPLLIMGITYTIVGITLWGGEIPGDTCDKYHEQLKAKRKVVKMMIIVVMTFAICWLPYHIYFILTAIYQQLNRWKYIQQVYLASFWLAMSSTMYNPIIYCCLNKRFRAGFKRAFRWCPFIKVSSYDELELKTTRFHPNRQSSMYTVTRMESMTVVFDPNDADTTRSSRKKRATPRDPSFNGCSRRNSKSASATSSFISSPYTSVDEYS
CYP450 2C19, sequence (P33261 whole entry, canonical isoform): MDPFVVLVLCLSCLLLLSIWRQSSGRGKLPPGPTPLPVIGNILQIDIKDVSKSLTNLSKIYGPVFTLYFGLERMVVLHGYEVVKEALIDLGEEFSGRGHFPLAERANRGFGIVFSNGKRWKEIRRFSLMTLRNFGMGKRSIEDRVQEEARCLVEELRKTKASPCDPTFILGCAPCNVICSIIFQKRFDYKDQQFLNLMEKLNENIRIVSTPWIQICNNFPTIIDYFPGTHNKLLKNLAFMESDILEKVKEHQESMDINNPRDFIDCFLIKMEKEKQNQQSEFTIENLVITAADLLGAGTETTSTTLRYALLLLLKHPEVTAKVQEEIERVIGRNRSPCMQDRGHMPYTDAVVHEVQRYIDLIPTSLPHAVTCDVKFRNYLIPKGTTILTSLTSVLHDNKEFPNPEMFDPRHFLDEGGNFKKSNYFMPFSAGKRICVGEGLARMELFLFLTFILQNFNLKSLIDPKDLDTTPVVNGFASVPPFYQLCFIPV
μ opioid receptors, sequence (P35372 whole entry): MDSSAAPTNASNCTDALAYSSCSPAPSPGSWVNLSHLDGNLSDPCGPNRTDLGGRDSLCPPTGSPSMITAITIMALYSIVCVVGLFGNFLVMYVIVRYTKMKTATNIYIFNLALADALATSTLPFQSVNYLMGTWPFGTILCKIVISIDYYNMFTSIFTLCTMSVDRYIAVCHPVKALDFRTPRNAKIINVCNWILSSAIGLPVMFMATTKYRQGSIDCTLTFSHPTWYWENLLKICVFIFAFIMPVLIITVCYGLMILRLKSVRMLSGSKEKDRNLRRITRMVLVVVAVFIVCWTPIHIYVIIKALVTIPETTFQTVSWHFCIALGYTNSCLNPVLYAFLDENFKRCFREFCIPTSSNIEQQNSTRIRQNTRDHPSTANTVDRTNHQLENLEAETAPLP
dopamine D1, sequence (P21728 whole entry): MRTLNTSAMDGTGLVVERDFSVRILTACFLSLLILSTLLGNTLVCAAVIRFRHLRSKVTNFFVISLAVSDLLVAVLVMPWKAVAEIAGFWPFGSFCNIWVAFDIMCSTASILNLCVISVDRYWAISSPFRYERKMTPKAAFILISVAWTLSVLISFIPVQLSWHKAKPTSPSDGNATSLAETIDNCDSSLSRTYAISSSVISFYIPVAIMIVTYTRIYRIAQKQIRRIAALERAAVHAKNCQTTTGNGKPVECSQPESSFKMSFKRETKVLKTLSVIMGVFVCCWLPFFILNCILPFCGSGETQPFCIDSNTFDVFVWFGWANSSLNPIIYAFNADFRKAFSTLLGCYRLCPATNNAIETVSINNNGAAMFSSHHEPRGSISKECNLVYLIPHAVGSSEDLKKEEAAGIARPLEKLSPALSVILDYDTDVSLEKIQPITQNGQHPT

Question: Which results are given for COc1nc(-c2cc(C)c(N[C@@H](C)c3cc(F)cc(F)c3)nn2)ccc1-n1cnc(C)c1 [Compound 2, (S)-N-(1-(3,5-difluorophenyl)ethyl)-6-(6-methoxy-5-(4-methyl-1H-imidazol-1-yl)pyridin-2-yl)-4-methylpyridazin-3-amine]?
Answer: inhibition of ligand binding [1]: Greater than 50%; IC50 [2]: 11 µM; solubility kinetic [3]: < 1.3 µM; inhibition at 10 µM [4]: > 50%; major metabolites [5]: no major metabolites; unique human metabolites [5]: absence of any unique human metabolites; effect on electrocardiogram parameters, including corrected QT interval [6]: no significant effect; inhibition at 10 µM [7]: > 50%; effect on levels of Aβ38 in plasma [8]: did not affect; sustained lowering of plasma Aβ42 and Aβ40 peptides ([8]; 200 mg/kg, day 1 of repeat-dosing phase, for over 24 h): ~70%; remaining at 0.5 h, 1 µM [9]: 71%; reduction of brain Aβ42, detergent-insoluble (formic acid) extract [10, 23]: 54%; reduction of brain Aβ42, detergent-soluble (RIPA buffer) extract [10, 23]: 44%; reduction of brain Aβ42, detergent-insoluble (formic acid) extract [10, 24]: 39%; reduction of brain Aβ42, detergent-soluble (RIPA buffer) extract [10, 24]: 45%; CL as percent of reported hepatic blood flow ([11]; NHPs, hepatic blood flow 50 ml/min/kg): < 10%; clearance ([11]; CL, NHPs): 5.5 mL/min/kg; clearance ([11]; Cl, NHP): 5.52 mL/min/kg; IC50 [12]: 7.3 µM; safety margin between Aβ42 IC50 and hERG IC20 [12]: > 100 fold; IC20 ([12]; human, HEK-293 cells expressing hERG): 1.3 µM; NOAEL at 7 d ([13]; both, Sprague-Dawley, rat, in vivo): ≥ 50 mg/kg; safety margin over the efficacious dose (5 mg/kg) ([13]; rats, 7-d DRF): 10–20 fold; Papp A→B [14]: 23.3 ×10⁻⁶ cm/s; GLP Ames bacterial mutagenicity result [15]: positive; fabs in humans (expected) [16]: ~90%; predicted human CL ([16]; allometric scaling from mouse, rat, NHP): ~5 mL/min/kg; AUC ([16]; human, plasma): 4320 ng·h/mL; remaining at 0.5 h, 1 µM [17]: 91%; remaining at 0.5 h, 1 µM [18]: 76%; inhibition at 10 µM [19]: > 50%; % PPB H [20]: 99.8%; IC50 [21]: 12 µM; Brain % Aβ42 ∆ vs vehicle (↓ reduction) [22]: 54%; Brain %Aβ40 ∆ vs vehicle (↓ reduction) [22]: 29%; CSF % Aβ42 ∆ vs vehicle (↓ reduction) [22]: 41%; CSF %Aβ40 ∆ vs vehicle (↓ reduction) [22]: 29%; Plasma % Aβ40 ∆ vs vehicle (↓ reduction) [22]: 57%; Plasma % Aβ42 ∆ vs vehicle (↓ reduction) [22]: 78%

Reference: publication PMC7931646 (The Journal of Experimental Medicine, 2021)
